Assay [1] deals with Candida albicans. Briefly: Synergistic antifungal activity against Candida albicans ATCC 90028 at 40 ug/ml after 48 hrs in presence of 5 ug/ml fluconazol by checkerboard assay relative to control. It is filed as functional. An outline of the steps: (§1)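 Checkerboard in C. albicans ATCC 90028, inoculum prepared per CLSI M27-A3 in RPMI. Fluconazole serially diluted 80-1.25 µg/mL across the plate against the partner compound at 80-1.25 µg/mL final. Incubated 48 h at 35°C. Metabolic activity read by XTT reduction at 475 nm (660 nm reference), given as % of the untreated growth control.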

Assay [2] has as its system Candida albicans. Briefly: Antifungal activity against Candida albicans ATCC 90028 assessed as metabolic activity at 80 ug/ml after 48 hrs in presence of 40 ug/ml fluconazol by XTT assay relative to control. (Tetrazolium dyes change colour on reduction, which living cells bring about.)
Assay [3] deals with Candida albicans. Briefly: Synergistic antifungal activity against Candida albicans ATCC 90028 at 40 ug/ml after 48 hrs in presence of 2.5 ug/ml fluconazol by checkerboard assay relative to control. The assay is classed as functional. An outline of the steps:
(§2)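 Checkerboard microdilution (M27-A3) on C. albicans ATCC 90028 in RPMI 1640: fluconazole (80-1.25 µg/mL) crossed with tetrazole (80-1.25 µg/mL final), incubated at 35°C for 48 h. Growth by OD405 at 18 and 48 h, endpoint taken as 100% inhibition. FIC index = sum of the two agents' FICs; <1 synergism, >1 antagonism.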

The test system of assay [4] is Candida albicans. Briefly: Antifungal activity against Candida albicans ATCC 90028 assessed as inhibition of metabolic activity at 5 ug/ml after 48 hrs in presence of 20 ug/ml fluconazol by XTT assay relative to control. It is filed as functional. Particulars: values are per cent of control. An outline of the steps: (§3)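 Checkerboard against strain ATCC 90028, inoculum per M27-A3: fluconazole 80-1.25 µg/mL on one axis, tetrazole 80-1.25 µg/mL on the other. Plates at 35°C for 48 h, then XTT metabolic reduction read at 475 nm (660 nm reference). Activity is the drop in mean absorbance against untreated growth control. FICs and their summed FIC index are taken at 50% reduction in metabolic activity.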

The subject of assay [5] is Candida albicans. Briefly: Antifungal activity against Candida albicans ATCC 90028 assessed as metabolic activity at 80 ug/ml after 48 hrs in presence of 1.25 ug/ml fluconazol by XTT assay relative to control.
The subject of assay [6] is Candida albicans. Briefly: Antifungal activity against Candida albicans ATCC 90028 assessed as inhibition of metabolic activity at 10 ug/ml after 48 hrs in presence of 2.5 ug/ml fluconazol by XTT assay relative to control. It is filed as functional. Particulars: values are per cent of control. An outline of the steps:
(§4)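 C. albicans ATCC 90028 in checkerboard: fluconazole serial dilutions (80-1.25 µg/mL) crossed with tetrazole (80-1.25 µg/mL final), M27-A3 inoculum in RPMI 1640, 35°C for 48 h. Metabolic activity measured by XTT reduction, read at 475 nm (660 nm reference). Activity expressed relative to untreated growth control absorbance.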

Assay [7] deals with Candida albicans. Briefly: Synergistic antifungal activity against Candida albicans ATCC 90028 at 10 ug/ml after 48 hrs in presence of 10 ug/ml fluconazol by checkerboard assay relative to control. Particulars: ATCC 90028, 48 h, read-out: GI. It is filed as functional. An outline of the steps:
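Checkerboard per M27-A3 against ATCC 90028: fluconazole at 80–1.25 µg/mL horizontally and partner compound at 80–1.25 µg/mL vertically, 100 µL yeast inoculum per well, 35°C for 48 h. After 48 h, metabolic activity was measured by XTT reduction at 475 nm (660 nm reference) relative to untreated growth control. FIC index is the sum of the FICs; <1 was defined as synergism and >1 as antagonism.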

For assay [8], the system named is Candida albicans. Briefly: Antifungal activity against Candida albicans ATCC 90028 at 0.0313 ug/ml after 48 hrs relative to control. The assay is classed as functional.
The subject of assay [9] is Candida albicans. Briefly: Synergistic antifungal activity against Candida albicans ATCC 90028 at 5 ug/ml after 48 hrs in presence of 10 ug/ml fluconazol by checkerboard assay relative to control. The assay is classed as functional. In a few lines:
as §1

The subject of assay [10] is Candida albicans. Briefly: Synergistic antifungal activity against Candida albicans ATCC 90028 at 40 ug/ml after 48 hrs in presence of 1.25 ug/ml fluconazol by checkerboard assay relative to control. It is filed as functional. In a few lines:
as §1

Assay [11] deals with Candida albicans. Briefly: Antifungal activity against Candida albicans ATCC 90028 assessed as inhibition of metabolic activity at 2.5 ug/ml after 48 hrs in presence of 5 ug/ml fluconazol by XTT assay relative to control. Particulars: values are per cent of control. It is filed as functional. An outline of the steps:
as §4

In assay [12] the test system is Candida albicans. Briefly: Antifungal activity against Candida albicans ATCC 90028 at 0.5 ug/ml after 18 hrs relative to control. It is filed as functional. An outline of the steps: (§5)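 Planktonic broth microdilution per M27-A3 in MOPS-buffered RPMI 1640 (pH 7.0), final inoculum 1.8×10^3 cells/mL, compounds 0.0313–16 µg/mL from 1600 µg/mL stocks in ethanol or DMSO. Incubated at 35°C without agitation; OD405 read at 18 and 48 h. % inhibition was derived from test, sterility (no inoculum) and solvent growth-control wells. Amphotericin B at 0.5 µg/mL served as the 100% control.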

Assay [13] concerns Candida albicans. Briefly: Antifungal activity against Candida albicans ATCC 90028 at 0.5 ug/ml after 48 hrs relative to control. It is filed as functional. In a few lines:
as §5

Assay [14] concerns Candida albicans. Briefly: Synergistic antifungal activity against Candida albicans ATCC 90028 at 80 ug/ml after 48 hrs in presence of 2.5 ug/ml fluconazol by checkerboard assay relative to control. It is filed as functional. An outline of the steps: as §2
The subject of assay [15] is Candida albicans. Briefly: Antifungal activity against Candida albicans ATCC 90028 assessed as inhibition of metabolic activity at 10 ug/ml after 48 hrs in presence of 10 ug/ml fluconazol by XTT assay relative to control. It is filed as functional. Particulars: ATCC 90028, 48 h, values are per cent of control. In a few lines: as §3
Assay [16] deals with Candida albicans. Briefly: Antifungal activity against Candida albicans ATCC 90028 assessed as metabolic activity at 80 ug/ml after 48 hrs in presence of 80 ug/ml fluconazol by XTT assay relative to control. Particulars: ATCC 90028, 48 h.
Assay [17] has as its system Candida albicans. Briefly: Synergistic antifungal activity against Candida albicans ATCC 90028 at 40 ug/ml after 48 hrs in presence of 10 ug/ml fluconazol by checkerboard assay relative to control. It is filed as functional. An outline of the steps: as §1
Assay [18] relates to Candida albicans. Briefly: Antifungal activity against Candida albicans ATCC 90028 assessed as inhibition of metabolic activity at 5 ug/ml after 48 hrs in presence of 5 ug/ml fluconazol by XTT assay relative to control. Particulars: ATCC 90028, 48 h, values are per cent of control. The assay is classed as functional. An outline of the steps: as §3
The subject of assay [19] is Candida albicans. Briefly: Synergistic antifungal activity against Candida albicans ATCC 90028 at 5 ug/ml after 48 hrs in presence of 1.25 ug/ml fluconazol by checkerboard assay relative to control. It is filed as functional. An outline of the steps: as §1
Assay [20] concerns Candida albicans. Briefly: Synergistic antifungal activity against Candida albicans ATCC 90028 at 5 ug/ml after 48 hrs in presence of 40 ug/ml fluconazol by checkerboard assay relative to control. It is filed as functional. An outline of the steps:
as §1

For assay [21], the system named is Candida albicans. Briefly: Antifungal activity against Candida albicans ATCC 90028 assessed as metabolic activity at 80 ug/ml after 48 hrs in presence of 10 ug/ml fluconazol by XTT assay relative to control.

In the case of `CCOC(=O)CCn1nnc(-c2ccccc2)n1`, the “growth inhibition (GI)” value in the assay on Candida albicans [1] turned out to be 98.93%; in the assay with Candida albicans [3], 99.74%; in the assay with Candida albicans [9] it was 99.57%; with Candida albicans [10], 99.56%; in the assay with Candida albicans [14] it was 99.77%; in the assay with Candida albicans [17], 99.53%. Moreover, the “growth inhibition (GI)” value in the assay on Candida albicans [19] is reported as 99.71%; in the assay with Candida albicans [20] it was 99.51%. For the same compound, the Metabolic activity amounted to 97.37% in the assay with Candida albicans [2], 41.98% in the assay on Candida albicans [5] and 52.64% in the assay on Candida albicans [21]. For the same compound, the values for the residual activity in the assay on Candida albicans [4], with Candida albicans [6] and with Candida albicans [11] were 67.66%, 71.14% and 95.38%, respectively. Further, in the assay on Candida albicans [7], the inhibition of growth at 10 µg/mL is 99.4%. The Activity in the assay with Candida albicans [8] was determined as 99.12%; in the assay on Candida albicans [12] it was 98.97%; in the assay with Candida albicans [13], 99.31%. Besides, the residual activity (commonly the share of the control activity or signal that is left under treatment) at 10 µg/mL in the assay with Candida albicans [15] was 76.2%. Also, the Metabolic activity at 80 µg/mL in the assay with Candida albicans [16] stood at 40%. For the same compound, in the assay with Candida albicans [18], the residual activity at 5 µg/mL was 100%.

With `Cc1ccc(-c2nnn(CCCN3CCOCC3)n2)cc1`, the “growth inhibition (GI)” value worked out at 98.83% in the assay on Candida albicans [1]; 99.77% in the assay with Candida albicans [3]; 98.8% with Candida albicans [9]; 99.57% in the assay with Candida albicans [10]; 99.54% in the assay with Candida albicans [14]; 99.69% in the assay on Candida albicans [17]. The “growth inhibition (GI)” value in the assay on Candida albicans [19] is 98.77%; in the assay on Candida albicans [20], 99.15%. Also, the results for the Metabolic activity in the assay on Candida albicans [2], with Candida albicans [5] and in the assay with Candida albicans [21] were 100%, 100% and 11.87%, respectively. For the same compound, the figures for the residual activity with Candida albicans [4], with Candida albicans [6] and in the assay on Candida albicans [11] were 93.31%, 100% and 100%, respectively. In addition, in the assay on Candida albicans [7], the inhibition of growth at 10 µg/mL was 99%. Besides, the Activity in the assay with Candida albicans [8] was determined as 99.56%; with Candida albicans [12] it was 98.99%; in the assay with Candida albicans [13], 99.18%. Moreover, in the assay on Candida albicans [15], the residual activity at 10 µg/mL came out at 99%. Also, the Metabolic activity at 80 µg/mL in the assay with Candida albicans [16] came to 73.4%. Besides, the residual activity at 5 µg/mL with Candida albicans [18] was 100%.

As for `ClCCCn1nnnc1-c1ccccc1Cl`, the “growth inhibition (GI)” value was determined as 98.95% in the assay with Candida albicans [1]; 99.14% in the assay with Candida albicans [3]; 99.66% with Candida albicans [9]; 99.93% in the assay on Candida albicans [10]; 99.67% with Candida albicans [14]; 99.59% with Candida albicans [17]. Besides, the “growth inhibition (GI)” value in the assay on Candida albicans [19] is listed as 99.79%; in the assay on Candida albicans [20] it was 99.25%. For the same compound, the Metabolic activity in the assay with Candida albicans [2] came out at 89.73%; with Candida albicans [5], 2.6%; in the assay on Candida albicans [21] it was 73.98%. For the same compound, the residual activity with Candida albicans [4] was 73.79%; in the assay with Candida albicans [6], 79.69%; with Candida albicans [11], 100%. Also, the inhibition of growth at 10 µg/mL in the assay on Candida albicans [7] was found to be 99.7%. Also, the Activity came out at 99.38% with Candida albicans [8], 98.4% with Candida albicans [12] and 99.22% in the assay with Candida albicans [13]. For the same compound, the residual activity at 10 µg/mL in the assay on Candida albicans [15] was determined as 75.4%. Besides, in the assay on Candida albicans [16], the Metabolic activity at 80 µg/mL is 53.2%. The residual activity at 5 µg/mL in the assay on Candida albicans [18] is 100%.

These data come from ChEMBL document CHEMBL4145471, “New 1,5 and 2,5-disubstituted tetrazoles-dependent activity towards surface barrier of Candida albicans” (Eur J Med Chem, 2018).
